Screening data from PubChem BioAssay.
SENP7 block – SENP7 protease inhibitors, primary screen, biochemical, luminescence, uHTS | recombinant SENP7, Z-RLRGG-aminoluciferin luminescence, 40 min | AID 434973, 2010 | 330,000 tested, 1.5% active | inhibition, % at 5 µM | Sentrin-specific protease 7 (Homo sapiens), Q9BQF6;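 active means inhibition above about 50% at the single test dose, limit read from the data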
Target sequence (Q9BQF6 706-1050 limits assumed): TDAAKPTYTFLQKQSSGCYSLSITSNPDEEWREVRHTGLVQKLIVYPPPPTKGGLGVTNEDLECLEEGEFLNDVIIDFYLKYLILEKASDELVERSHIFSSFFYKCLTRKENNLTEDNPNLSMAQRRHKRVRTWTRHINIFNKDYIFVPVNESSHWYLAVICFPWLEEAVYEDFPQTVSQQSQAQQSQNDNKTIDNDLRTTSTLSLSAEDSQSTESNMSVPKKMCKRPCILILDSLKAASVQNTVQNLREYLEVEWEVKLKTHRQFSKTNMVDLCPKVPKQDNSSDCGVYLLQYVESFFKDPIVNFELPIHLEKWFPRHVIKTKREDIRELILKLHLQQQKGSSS
SENP8 block-1 – SENP8 protease inhibitors, primary screen, biochemical, luminescence. purified SENP8, Z-RLRGG-aminoluciferin cleavage. inhibition, % at 10 µM. 330,000 tested, 1.2% active. AID 2540, 2010; in the data active means inhibition above about 50%
Target sequence (Q96LD8 whole entry, looked up): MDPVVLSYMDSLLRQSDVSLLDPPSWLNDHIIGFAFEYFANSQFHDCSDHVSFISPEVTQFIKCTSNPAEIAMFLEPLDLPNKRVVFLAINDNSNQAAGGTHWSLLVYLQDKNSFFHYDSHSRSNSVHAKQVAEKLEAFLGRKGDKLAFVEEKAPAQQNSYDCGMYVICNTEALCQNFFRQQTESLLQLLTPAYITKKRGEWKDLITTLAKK
SENP6 block – SENP6 protease inhibitors, primary screen, biochemical, luminescence, uHTS; Recombinant SENP6 catalytic domain, aminoluciferin luminescence; inhibition, % at 10 µM; 330,000 tested, 1.8% active;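 active means inhibition above about 50% at the single tested dose, limit read from the data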
Platelet DG rel – inhibitors of platelet dense granule secretion, primary screen, cell-based, MLPCN, human platelets; human platelet-rich plasma, SFLLRN dense granule ATP release, luminescence; inhibition, %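 (compounds screened at 7.5 µM in platelet-rich plasma)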; 300,000 tested, 0.22% active;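 active means mean replicate score, as percent of positive control, at or above 50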
SENP8 block-2 – human SENP8 protease inhibitors, primary screen, biochemical, fluorescence, Nedd8 protein substrate, uHTS | Sentrin-specific protease 8 (Homo sapiens), Q96LD8 | recombinant SENP8 | inhibition, % at 20 µM | 360,000 tested, 0.64% active | AID 602440, 2012; in the data active means inhibition mostly above about 40%, no sharp cut-off; inactive means mostly below about 27%
SENP1 inh – human SENP1 catalytic domain inhibitors, primary screen, biochemical, FRET, uHTS; recombinant SENP1 catalytic domain, CyPet-SUMO1-YPet FRET cleavage; 360,000 tested, 0.21% active; inhibition, % at 10 µM; Sentrin-specific protease 1 (Homo sapiens), Q9P0U3;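 active means inhibition at least 30% at 10 µM, raw YFP signal under a set limit, fluorescence ratio 0.5 to 1.5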
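Assay system: hSENP1 catalytic domain, recombinant. Amount: SENP1 enzyme, 20 pM final. Schedule: 50 min reaction, RT, dark. Technique: FRET, CFP and YFP emission. Control set: no-enzyme wells low, DMSO-plus-enzyme wells high control.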
SENP8 conf – human SENP8 protease inhibitors, confirmation, biochemical, Nedd8 protein substrate, single concentration | 1,400 tested, 15% active | shares compounds with SENP8 block-2 | inhibition, % at 25 µM | purified SENP8, Nedd8-AMC/pro-Nedd8 cleavage fluorescence, 30 min; in the data active means inhibition mostly above about 39%, no sharp cut-off; inactive means mostly below about 34%
SENP1 conf – human SENP1 catalytic domain inhibitors, confirmation, biochemical, FRET endpoint, single concentration; shares compounds with SENP1 inh; recombinant SENP1, CyPet-SUMO1-YPet FRET cleavage; inhibition, % at 10 µM; 520 tested, 34% active; AID 651678, 2012; in the data active means inhibition mostly above about 35%, no sharp cut-off; inactive means mostly below about 32%
SENP1 kin conf – human SENP1 catalytic domain inhibitors, confirmation, biochemical, kinetic FRET, single concentration | shares compounds with SENP1 inh | recombinant SENP1, CyPet-SUMO1-YPet FRET kinetic cleavage | inhibition, % at 10 µM | 520 tested, 26% active; in the data active means inhibition mostly above about 32%, no sharp cut-off; inactive means mostly below about 29%
Each line names hits and unclear results; the compound was inactive in the other large screens (follow-up assays come after a bar, where shown). In the library only some 2.6% were active in any assay of this set; here they are far more common.

COc1cc(CN2CC=C(c3ccc(F)cc3)CC2)cc(OC)c1	none
COc1ccc(OC)c(-n2c(O)c(/C=C3\C(C)=Nc4ccccc43)c(=O)[nH]c2=O)c1	SENP1 inh 81.9 | SENP1 conf inactive | SENP1 kin conf inactive
COc1cc(C)c(CN2CC=C(c3ccc(F)cc3)CC2)cc1C	SENP8 block-2 43.4 | SENP8 conf inactive
O=[N+]([O-])c1ccc(N2CCNCC2)cc1N1CCCCCC1	SENP8 block-2 47.8 | SENP8 conf inactive
O=S(=O)(c1ccccc1)C1CN1c1c(F)c(F)c(F)c(F)c1F (stereo unspecified)	none (no result: SENP7 block, SENP8 block-1, SENP6 block, Platelet DG rel)
COC(=O)C1=Nc2ccccc2/C1=C\c1c(O)n(C)c(=O)n(C)c1=O	none
Nc1cc(C(=O)Nc2ccccc2F)ccc1N1CC2CC(C1)c1cccc(=O)n1C2 (stereo unspecified)	none (no result: SENP7 block, SENP8 block-1, SENP6 block, Platelet DG rel)
CC(=O)O[C@@]12CO[C@@H]1C[C@H](O)[C@@]1(C)C(=O)[C@H](O)C3=C(C)[C@@H](O)C[C@@](O)([C@@H](OC(=O)c4ccccc4)C12)C3(C)C (stereo partly specified)	SENP8 block-2 58.1 | SENP8 conf inactive
C=CCN1C(=O)/C(=C/c2ccc(N3CCOCC3)o2)C(=O)NC1=S	SENP1 inh 40.5 | SENP1 conf inactive | SENP1 kin conf inactive
COC(=O)C(O)(c1c(C)[nH]n(-c2ccccc2)c1=O)C(F)(F)F (stereo unspecified)	SENP8 block-2 63.1 | SENP8 conf 87.1
CCOc1ccc2nc(N=Nc3c(O)[nH]c(=S)[nH]c3=O)sc2c1	SENP8 block-2 40.1 | SENP8 conf inactive
CN1CCN(c2ccc([N+](=O)[O-])cc2Cl)CC1	none
Cc1cccc(C)c1-n1nnnc1C(c1cccs1)N1CCC2(CC1)C(=O)NCN2c1ccccc1 (stereo unspecified)	none (no result: SENP7 block, SENP8 block-1, SENP6 block, Platelet DG rel)
CC1CN(c2ccc([N+](=O)[O-])cc2Cl)CCN1 (stereo unspecified)	SENP8 block-2 32.2 | SENP8 conf inactive
CN1C2CNC(=O)CC1C1CCC2C1 (stereo unspecified)	none (no result: SENP7 block, SENP8 block-1, SENP6 block, Platelet DG rel)
O=C(NCP(=O)(Oc1ccccc1)Oc1ccccc1)OCc1ccccc1	none (no result: SENP7 block, SENP8 block-1, SENP6 block, Platelet DG rel)
COc1ccccc1N1CCN(Cc2ccccc2Cl)CC1	SENP1 inh 35.0 | SENP1 conf inactive | SENP1 kin conf inactive
CCCCC1(CCCC)C(=O)NC(=Nc2cccc(C)c2)NC1=O	none
O=C1NCN(c2ccccc2)C12CCN(C(CCc1ccccc1)c1nnnn1C1CCCC1)CC2 (stereo unspecified)	none (no result: SENP7 block, SENP8 block-1, SENP6 block, Platelet DG rel)
C[C@]12C[C@H](O)[C@@H](O)C[C@@H]1CC[C@@H]1[C@@H]2CC[C@]2(C)C(=O)CC[C@@H]12	SENP8 block-2 49.1 (no result: SENP7 block, SENP8 block-1, SENP6 block, Platelet DG rel) | SENP8 conf inactive
CC(C)(C)n1nnnc1C(c1cccs1)N1CCC2(CC1)C(=O)NCN2c1ccccc1 (stereo unspecified)	none (no result: SENP7 block, SENP8 block-1, SENP6 block, Platelet DG rel)
Cn1c(O)c(/C=C2\C=Nc3ccccc32)c(=O)n(C)c1=O	SENP1 inh 53.7 | SENP1 conf inactive | SENP1 kin conf inactive
Cc1c(N=Nc2c(O)[nH]c(=S)[nH]c2=O)c(=O)n(-c2ccccc2)n1C	none
COC1=CC(=O)OC(CCc2ccc3c(c2)OCO3)C1 (stereo unspecified)	SENP8 block-2 40.1 (no result: SENP7 block, SENP8 block-1, SENP6 block, Platelet DG rel) | SENP8 conf inactive
CC1=C(C)CN2CC(C#N)=C(N)C2C1 (stereo unspecified)	none (no result: SENP7 block, SENP8 block-1, SENP6 block, Platelet DG rel)
Cc1cccc(N=C2c3cc([N+](=O)[O-])ccc3-c3c2cc([N+](=O)[O-])cc3[N+](=O)[O-])c1	SENP8 block-2 94.2 (no result: SENP7 block, SENP8 block-1, SENP6 block, Platelet DG rel) | SENP8 conf inactive
Cc1cc(C)c(Cn2c(C(=O)O)c(C=O)c3ccccc32)c(C)c1	SENP1 inh 97.1 | SENP1 conf 76.7 | SENP1 kin conf 50.9
Cc1nn(C)cc1/C=C1/CC2C3CC=C4CC(O)CCC4(C)C3CCC2(C)C1=O (stereo unspecified)	SENP8 block-2 46.8 | SENP8 conf inactive
O=Cc1c(C(=O)O)n(Cc2ccccc2Cl)c2ccccc12	none
CN1CCN(c2ccc([N+](=O)[O-])c(N3CCCCC3)c2)CC1	none
COC(=O)C(O)(c1c[nH]c2ccccc12)C(F)(F)F (stereo unspecified)	none
CCCCn1nnnc1C(CCSC)N1CCC(n2c(=O)[nH]c3ccccc32)CC1 (stereo unspecified)	none (no result: SENP7 block, SENP8 block-1, SENP6 block, Platelet DG rel)
CCOC(=O)Cn1cc([N+](=O)[O-])nc1[N+](=O)[O-]	SENP8 block-2 55.7 | SENP8 conf inactive
COc1cc2c(c(OC)c1OC)-c1ccc(O)c(=O)cc1[C@@H](N)CC2	SENP8 block-2 52.6 (no result: Platelet DG rel) | SENP8 conf inactive
CC(C)[C@H](NC(=O)N1C[C@H]2C[C@@H](C1)c1cccc(=O)n1C2)C(=O)Nc1ccccc1F	SENP8 block-2 47.1 | SENP8 conf inactive
